{"source": "ChEMBL document CHEMBL1137397", "about": "“Identification of selective, nonpeptidic nitrile inhibitors of cathepsin s using the substrate activity screening method” (J Med Chem, 2006)", "proteins": {"B1": {"name": "Cathepsin S (Homo sapiens), P25774 (protein)", "chain": "MKRLVCVLLVCSSAVAQLHKDPTLDHHWHLWKKTYGKQYKEKNEEAVRRLIWEKNLKFVMLHNLEHSMGMHSYDLGMNHLGDMTSEEVMSLMSSLRVPSQWQRNITYKSNPNRILPDSVDWREKGCVTEVKYQGSCGACWAFSAVGALEAQLKLKTGKLVSLSAQNLVDCSTEKYGNKGCNGGFMTTAFQYIIDNKGIDSDASYPYKAMDQKCQYDSKYRAATCSKYTELPYGREDVLKEAVANKGPVSVGVDARHPSFFLYRSGVYYEPSCTQNVNHGVLVVGYGDLNGKEYWLVKNSWGHNFGEEGYIRMARNKGNHCGIASFPSYPEI"}}, "settings_in_all_cases": "Homo sapiens", "key": {"[1]": {"substrate": "CCCC[C@@H](C(=O)Nc1ccc2c(C)c(CC(=O)O)c(=O)oc2c1)n1cc([C@@](C)(NC(=O)c2ccsc2)C2CCC(C)CC2)nn1", "assay": "(§1) Binding affinity to cathepsin S", "in_short": "(§2)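 Cathepsin S at 0.6 nM in pH 6.1 100 mM sodium phosphate with 100 mM NaCl, 1 mM DTT, 1 mM EDTA and 0.001% Tween-20. Enzyme preincubated 5 min at 37 °C with five inhibitor concentrations (10-90% inhibition), in duplicate. Cbz-Leu-Arg-AMC added at 5 and 2.5 µM, then AMC read (ex 355/em 450 nm) over 5 min. Ki by Dixon method.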"}, "[2]": {"substrate": "CCCC[C@@H](C(=O)Nc1ccc2c(C)c(CC(=O)O)c(=O)oc2c1)n1cc([C@@](C)(NC(=O)c2ccsc2)C(C)C)nn1", "assay": "as §1", "in_short": "as §2"}, "[3]": {"substrate": "CCCC[C@@H](C(=O)Nc1ccc2c(C)c(CC(=O)O)c(=O)oc2c1)n1cc([C@@](C)(NC(=O)c2ccsc2)C2CCCCC2)nn1", "assay": "as §1", "in_short": "as §2"}, "[4]": {"substrate": "CCCC[C@@H](C(=O)Nc1ccc2c(C)c(CC(=O)O)c(=O)oc2c1)n1cc([C@@](C)(NC(=O)c2ccccc2)C(C)C)nn1", "assay": "as §1", "in_short": "as §2"}, "[5]": {"substrate": "CCCC[C@@H](C(=O)Nc1ccc2c(C)c(CC(=O)O)c(=O)oc2c1)n1cc([C@@](C)(NC(=O)c2ccccc2)C2CCCCC2)nn1", "assay": "as §1", "in_short": "as §2"}}, "data": [{"protein": "B1", "values": [{"measurement": "Km", "setting": "[1]", "value": 17, "unit": "µM"}, {"measurement": "Km", "setting": "[2]", "value": 300, "unit": "µM"}, {"measurement": "Km", "setting": "[3]", "value": 13, "unit": "µM"}, {"measurement": "Km", "setting": "[4]", "value": 410, "unit": "µM"}, {"measurement": "Km", "setting": "[5]", "value": 57, "unit": "µM"}]}]}
